This is a sample that favours compounds with a hit; in the whole collection about 1.9% have one here.
Hsp70 act: Hsp70 transcriptional activators, primary screen, cell-based, HeLa, Hsp70 promoter luciferase, luminescence, 10 µM. activation, % at 10 µM. HeLa Hsp70 promoter luciferase reporter; scaled: vehicle 0, proteasome-inhibitor control 100%. actives 0.04% (n = 200,000). AID 1203, 2008;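 active = activation above the mean across all tested compounds plus 3 SD, cutoff set per campaign, cut at about 5.5% in these data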;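 also: 100% = MG132 at 30 µM as the positive control and 0% = DMSO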
GAA850 FXN act: FXN promoter activators, primary screen, cell-based, luciferase luminescence, HEK293 lucGAA850. activation, % at 6 µM. AID 540364, 2011. HEK293 lucGAA850 FXN promoter luciferase reporter, 24 h; percent of 10 µM SAHA response. actives 0.56% (n = 360,000);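 active = activation above the average of all compounds screened plus 3 SD, cutoff fixed separately per campaign, cut at about 7.5% in these data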;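 also: 0% = DMSO wells and 100% = 10 µM SAHA wells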
ABHD5 PLIN5 PPI: ABHD5-PLIN5 interaction inhibitors, primary screen, cell lysate, split luciferase complementation, luminescence; Perilipin-5 (Homo sapiens) + 1-acylglycerol-3-phosphate O-acyltransferase ABHD5 (Homo …; Split G. princeps luciferase complementation, 4 h; inhibition, % at 4 µM; actives 0.78% (n = 360,000); AID 602281, 2012;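 active = inhibition above the mean inhibition across every tested compound plus 3 SD, cut at about 22% in these data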;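 also: 0% = DMSO only wells and the 100% control is not disclosed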
H9c2 TAG inh: inhibitors of triacylglycerol accumulation, primary screen, cell-based, uHTS, fluorescence, H9c2 | H9c2 cells, Nile Red lipid (TAG) fluorescence; cells loaded with 200 µM oleic acid | inhibition, % at 12.5 µM | actives 0.66% (n = 230,000) | AID 651582, 2012;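 active = pattern-corrected inhibition of lipid staining of at least 50% with the nuclear-stain viability signal not falling by more than 50%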;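 also: 0% = DMSO wells and 100% = triacsin C control wells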
Rad51 HR inh: human RAD51 strand exchange inhibitors, primary screen, biochemical, fluorescence. DNA repair protein RAD51 homolog 1 (Homo sapiens), Q06609. hRad51 DNA strand exchange, fluorescence dequenching. inhibition, % at 10 µM. actives 0.085% (n = 200,000). AID 1385, 2008;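 active = inhibition above 40% at the single screening dose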;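 also: 0% = DMSO control wells and 100% = blanks with heterologous ssDNA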
Target sequence (Q06609 whole entry, looked up): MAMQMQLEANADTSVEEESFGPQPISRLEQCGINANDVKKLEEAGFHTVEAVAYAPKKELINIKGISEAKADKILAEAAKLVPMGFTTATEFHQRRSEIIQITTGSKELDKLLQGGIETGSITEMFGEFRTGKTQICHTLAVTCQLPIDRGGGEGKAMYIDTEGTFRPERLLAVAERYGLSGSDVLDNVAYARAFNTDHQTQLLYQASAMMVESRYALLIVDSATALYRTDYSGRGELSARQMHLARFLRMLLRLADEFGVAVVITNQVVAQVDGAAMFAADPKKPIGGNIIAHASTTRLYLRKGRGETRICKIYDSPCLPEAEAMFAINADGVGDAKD
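material = hRad51 filaments on single-stranded DNA | timing = filaments 15 min 37 °C, then compound 30 min | signal = FRET fluorescence dequenching, excitation 485 nm, emission 520 nm | benchmarks = control wells and blank wells on each plate | evaluation = percent inhibition relative to plate controls and blanks | compound = 10 µM final, single point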
HIF activator: HIF pathway transcriptional activators, primary screen, cell-based, U2OS HRE-luciferase, luminescence | U2OS HRE-luciferase reporter; normalized: DMSO 0%, desferrioxamine 100% | activation, % at 7.5 µM (by protocol) | actives 0.32% (n = 300,000) | AID 1910, 2009;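 active = mean activation of at least 10% of the iron chelator positive control signal, with at least half of replicates also reaching 10%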
ABHD5-PLIN5 conf: ABHD5-PLIN5 interaction inhibitors, confirmation, biochemical, luminescence; actives 67% (n = 2,200); shares compounds with ABHD5 PLIN5 PPI; inhibition, % at 4 µM; in the data active = inhibition above about 23%;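 also: 0% = DMSO vehicle wells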
HNF4 split-luc: HNF4 dimerization inhibitors, counter-screen for ABHD5-PLIN5 interaction inhibitor project, biochemical, split-luciferase complementation, luminescence. shares compounds with ABHD5 PLIN5 PPI. inhibition, % at 4 µM. actives 77% (n = 2,200). AID 651674, 2012;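 active = mean inhibition across replicate wells exceeding the computed hit threshold, cut at about 13% in these data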;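 also: light from luciferase halves that rejoin when HNF4 fusion proteins dimerize; 0% = DMSO only wells and the 100% control is not given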
* marks the source's active call; other numbers are inactive results; i = inactive; . = not tested or not shown.

SMILES	Hsp70 act	GAA850 FXN act	ABHD5 PLIN5 PPI	H9c2 TAG inh	Rad51 HR inh	HIF activator	ABHD5-PLIN5 conf	HNF4 split-luc
O=C(/C(=C/c1ccc(Cl)cc1)c1nc2ccccc2[nH]1)c1cccs1	4.3	-11.9	58.0*	.	-5.6	-4.1	101.3*	94.0*
CCCCCCCCCCCCCCCC[n+]1cccc2ccccc21	-0.5	-7.3	35.3*	.	-1.3	.	16.2	-2.8
N#C/C(=C/c1ccc(N2CCCCC2)o1)C(=O)Nc1ccc2ccccc2c1	-0.5	1.6	26.1*	.	i	1.1	37.0*	30.7*
C[C@@H]1CN([C@@H](C)CO)C(=O)CCCn2cc(nn2)CO[C@H]1CN(C)C(=O)Oc1ccccc1	.	0.7	4.0	3.3	.	.	.	.
Cc1cc(NS(=O)(=O)c2ccc(NC(=O)/C=C/c3ccc(C)o3)cc2)nc(C)n1	-0.2	0.0	28.6*	-3.1	-16.1	-1.1	51.3*	60.3*
C=CCOc1ccc(/C=N/NC(=O)C(=O)Nc2ccccn2)cc1OC	0.0	2.2	0.4	.	-40.2	0.3	.	.
O=C(COC(=O)/C=C/c1ccccc1Cl)NC(=O)Cc1ccccc1	-0.3	2.2	11.4	.	-10.2	0.6	.	.
O=C(NCC1CCCO1)c1ccccc1 (stereo unspecified)	-0.1	-1.6	2.1	-6.3	6.6	0.8	.	.
COc1cc(CNC(=O)C2CC(O)CN2C(=O)Nc2ccccc2)cc(OC)c1OC (stereo unspecified)	.	-0.4	3.8	7.9	.	.	.	.
Cc1cc(C(=O)NNC(=O)/C=C/c2ccco2)c(C)o1	.	2.7	42.2*	-0.1	.	.	66.0*	49.4*
COC(=O)[C@@H]1C[C@@]2(Br)c3ccccc3N(S(=O)(=O)c3ccccc3)[C@H]2N1C(=O)OC	.	0.0	-0.3	3.3	3.7	-1.6	.	.
CCC(=O)NNc1nc2c(C)cc(C)cc2s1	0.1	0.6	5.2	4.9	-3.0	0.1	.	.
O=C1/C(=C\c2ccccc2)CCC/C1=C/c1ccccc1	.	2.6	5.4	-2.3	.	.	.	.
COc1ccc(NC(=O)/C=C/c2ccc(C)o2)cc1S(=O)(=O)N1CCOCC1	0.0	-0.4	23.1*	.	4.2	-0.2	16.3	17.4*
COCC1=C(C(=O)OC)C(c2ccco2)n2ncnc2N1 (stereo unspecified)	.	-0.4	38.0*	2.8	18.8	0.6	-3.5	9.1
Cc1cc2nc(/C=C/c3nc4cc(C)c(C)cc4[nH]3)[nH]c2cc1C	.	1.0	-9.2	.	-0.2	-4.7	.	.
CC(=O)OC1CCC2(C)C(CCC3C4CC=C(C(C)=O)C4(C)OC(=O)CC32)C1 (stereo unspecified)	.	-14.5	60.6*	85.5	.	.	88.2*	93.2*
CN(C(=O)c1ccc(NC(=O)Cc2cccc(NC(=O)C3CCN(C(=O)CCc4ccccc4)CC3)c2)cc1)C1CCCC1	.	1.7	8.1	-11.9	.	.	.	.
Cc1ccc2c(c1C)-c1c(ccc(C)c1C)C(=O)C2=O	.	-3.0	51.7*	37.2	.	.	42.8*	68.5*
O=C1[C@H]2[C@@H](c3ccc(C(F)(F)F)cc3)N[C@]3(CCCN(Cc4ccc(F)cc4)C3=O)[C@H]2C(=O)N1Cc1ccccc1	.	-7.2	-5.9	0.0	.	.	.	.
Nc1nnnn1/N=C/C(Br)=C/c1ccccc1	0.8	-12.7	28.3*	-6.8	0.6	-4.2	53.9*	51.1*
COc1cc(C(C#N)N2N=C(c3ccccc3)CC2c2ccccc2)ccc1O (stereo unspecified)	0.2	-0.4	3.6	.	-2.6	3.1	.	.
Cc1ccc(C(=O)NCCN2CCCC2)cc1	-0.1	-1.3	1.5	-9.8	4.5	0.2	.	.
O=C1/C(=C/c2cccnc2)CCc2c1[nH]c1ccccc21	0.1	-7.3	7.4	-3.7	.	8.0	.	.
CN(C)C=Nc1ncc2c3ccccc3n(CCN(C)C)c2c1C#N	0.0	-4.2	9.7	.	-0.7	0.7	.	.
SMILES	Hsp70 act	GAA850 FXN act	ABHD5 PLIN5 PPI	H9c2 TAG inh	Rad51 HR inh	HIF activator	ABHD5-PLIN5 conf	HNF4 split-luc
CC1CCc2c(sc(NC(=O)C3=COCCO3)c2C(N)=O)C1 (stereo unspecified)	.	2.8	-4.2	9.2	.	.	.	.
CCCCCc1cc(=O)oc2c(C(CCN3CCCCC3)c3ccc(OC)cc3)c(OC)cc(OC)c12 (stereo unspecified)	.	-1.1	26.4*	111.2*	6.1	-1.5	6.5	6.5
CN(C)CCCN(C(=O)c1ccc(S(=O)(=O)N(C)Cc2ccccc2)cc1)c1nc2cc3c(cc2s1)OCO3	.	-0.8	23.9*	19.5	.	-1.8	17.4	2.9
O=C(NCCO)C(=O)Nc1cc2c3c(c1)CC(=O)N3CCC2	.	1.1	5.7	.	.	-0.7	.	.
COc1ccc(C)cc1S(=O)(=O)NCC(c1ccco1)N1CCc2ccccc2C1 (stereo unspecified)	.	0.6	-11.2	-11.8	.	0.8	.	.
CNC(=O)/C(C#N)=C/c1ccc(-c2nc3ccccc3s2)o1	.	6.4	35.5*	0.4	.	0.4	6.2	4.2
Cc1ccc(NC(=O)CC2S/C(=N/N=C/c3c[nH]c4ccccc34)NC2=O)cc1 (stereo unspecified)	-0.1	3.8	25.8*	.	.	.	16.4	14.0*
O=C(Nc1cccc2ccccc12)c1cc2c(cc1Br)OCO2	.	3.1	0.5	.	5.9	0.2	.	.
CN(C)CCCN(C(=O)CCc1ccccc1)c1nc2ccc(Cl)cc2s1	-0.2	0.9	39.4*	.	0.2	-4.1	23.8*	0.6
CCN(CC)CCN1C(=O)/C(=C\c2ccc(Cl)c([N+](=O)[O-])c2)SC1=Nc1ccc(OC)cc1	.	-0.1	38.9*	.	.	-2.6	27.3*	14.4*
Cc1nn(Cc2c(Cl)cccc2Cl)c(C)c1NC(=O)c1cnn2c(C(F)F)cc(-c3ccccc3)nc12	-0.3	2.4	3.6	0.5	11.0	-0.1	.	.
C=C1C(=O)C23C(O)C1CCC2C12CCCC(C)(COC(C)=O)C1C(O)C3(O)OC2 (stereo unspecified)	.	-15.5	90.5*	93.0*	.	.	92.5*	112.6*
N#CCc1c(C#N)c(N)nc(N2CCN(C=O)CC2)c1C#N	-0.1	1.1	23.2*	3.7	1.9	-0.8	1.1	11.4
NC(=S)NN=C1CCSCC1	.	-0.4	-0.6	8.1	.	.	.	.
Clc1cccc(Cc2c(-c3ccco3)nc3ccc(Cl)cn23)c1	.	.	71.2*	.	.	.	86.0*	102.2*
COc1cccc(NC(=O)CN2C(=O)NC3(CCCc4ccccc43)C2=O)c1 (stereo unspecified)	.	-2.3	91.8*	8.8	.	.	4.1	1.9
